# Shown are actives, neighbours in structure and some others; about 1.5% of the full set was active somewhere.
# Dynein transport = inhibitors of GR-EGFP nuclear translocation, primary screen, dynein cargo transport inhibitor project, imaging, high-content, 3617.4 mouse cells; 220,000 compounds, 0.47% hits; z-score, hits read low; test concentration mostly 20 µM; stimulated with dexamethasone, 1 µM; active compounds read low;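 active = plate z-score of nuclear minus cytoplasmic receptor signal below a set negative limit, without overly bright fluorescence or cell loss, cut at about -3.5 in these data, passing the limit was not always enough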;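 also: z-score of nuclear minus cytoplasmic ring GR-EGFP intensity difference per well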
#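 Buffer or medium – tet-free medium with charcoal-stripped serum · Signal – automated 10x imaging of fixed Hoechst-stained cells · Also added – dexamethasone agonist, 1.0 µM final, for 30 min · Incubation – induction 48 h, compound 1 h, agonist 30 min · Read-out – GR-EGFP nuclear translocation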
# Rad51 HR inh = human RAD51 strand exchange inhibitors, primary screen, biochemical, fluorescence; inhibition, % at 10 µM; hRad51 DNA strand exchange, fluorescence dequenching; DNA repair protein RAD51 homolog 1 (Homo sapiens), Q06609; 200,000 compounds, 0.085% hits;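 active = inhibition above 40% at the single screening dose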;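 also: 0% = DMSO control wells and 100% = blanks with heterologous ssDNA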
# Target sequence (Q06609 whole entry, looked up): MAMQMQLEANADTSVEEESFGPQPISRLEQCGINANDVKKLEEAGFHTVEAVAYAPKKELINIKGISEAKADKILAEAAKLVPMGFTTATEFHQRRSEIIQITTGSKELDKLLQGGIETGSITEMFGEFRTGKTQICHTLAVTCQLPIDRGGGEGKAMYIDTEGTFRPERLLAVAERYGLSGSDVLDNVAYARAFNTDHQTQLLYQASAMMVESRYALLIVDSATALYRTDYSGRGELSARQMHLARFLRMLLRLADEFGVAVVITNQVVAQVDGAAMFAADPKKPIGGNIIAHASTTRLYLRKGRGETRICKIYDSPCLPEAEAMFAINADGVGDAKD
#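 material = hRad51 filaments on single-stranded DNA | reagent = Donor/quencher-labelled 47-bp dsDNA substrate | compound = 10 µM final, single point | schedule = strand-exchange reaction 15 min at room temperature | measured by = fluorescein emission 520 nm, excitation 485 nm | read-out basis = % inhibition versus plate control and blank means | benchmarks = plate controls and plate blanks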
# MT stabilizer = microtubule stabilizers in HeLa cells, primary screen, imaging, high-content imaging; HeLa tubulin immunostaining HCS, 24 h; share of cells brighter than vehicle mean+2SD; % tubulin-high responders, % at 10 µM; 200,000 compounds, 0.83% hits; AID 2205, 2009;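 active = plate Z-score above 3 for both tubulin-high and condensed-nucleus cell shares, with cell loss under 80%, at 10 µM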;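 also: anti alpha tubulin signal scored within the nucleus-defined area of each cell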
# Tb hexokinase = Trypanosoma brucei hexokinase 1 inhibitors, primary screen, biochemical, G6PDH-coupled NADH absorbance, MLSCN library; recombinant TbHK1, G6PDH-coupled NADH A340; inhibition, % at 10 µM; 220,000 compounds, 0.11% hits;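 active = inhibition of 50% or more in the single-dose primary screen; inactive = inhibition below 50%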
# b-catenin transl = modulators of beta-catenin nuclear translocation, primary screen, imaging, HeLa cells, immunofluorescence, high-content; nuclear translocation activity, % at 5 µM; 190,000 compounds, 0.3% hits; AID 1665, 2009;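 active = nuclear translocation activity above 50% at 5 µM, with a well cell count of 50 or more; inconclusive = wells under 50 cells across six images, flagged as toxic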;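 also: per-cell ratio of nuclear to cytoplasmic median beta-catenin stain intensity; plate controls were DMSO negative control for no effect and GSK-3 inhibitor IX positive control for full effect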
#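 Test system: human HeLa cells, native beta-catenin. Compound dosing: 5 µM primary single dose, 0.1% DMSO, 0.02–20 µM confirmation series. Incubation: compound exposure 24 h at 37°C. Detection: beta-catenin immunostaining with DAPI counterstain, 20x imaging, 6 fields/well. Read-out basis: Nuclear/cytoplasmic beta-catenin signal ratio, % activation.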
# Dynein inh conf = dynein cargo transport inhibitors, GR-EGFP translocation, confirmation, imaging, high-content imaging, GR-EGFP cells. shares compounds with Dynein transport. 3617.4 GR-EGFP nuclear translocation imaging, dexamethasone-induced. calls only at 20 µM. 1,000 compounds, 69% hits. AID 463116, 2010;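 active = inhibition of receptor movement into the nucleus at or above a set limit in both runs, with normal cell brightness and cell count; inconclusive = limit reached in only one run, brightness and count normal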;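 also: dexamethasone at 1 µM final in well for 30 min; nuclear minus cytoplasmic GR-EGFP mean intensity difference in channel 2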
# The depositor's hits bear a star; i = inactive; ? = inconclusive; · = no result given; + = active, no number.
SMILES,Dynein transport,Rad51 HR inh,MT stabilizer,Tb hexokinase,b-catenin transl,Dynein inh conf
CC[C@H](C)/C=C(C)/C=C/C(=O)Cc1cc(O)c(C)c(O)c1C=O,-3.84*,-27.2,·,-35.3,1.9,+
COc1ccc(-c2cc(C(=O)O)c3c(C)nn(-c4ccccn4)c3n2)cc1,-0.36,-7.5,2.5,-9.8,-0.8,·
COc1ccc(NS(=O)(=O)c2cc(C(=O)N3CCN(C(C)=O)CC3)ccc2Cl)cc1,-1.12,2.1,2.0,-1.3,-6.0,·
Cc1cc(-n2c(C)cc(C(=O)CCl)c2C)no1,-7.33*,-0.9,4.5,-4.3,-4.0,+
CCc1ccc(NS(=O)(=O)c2cccs2)cc1,-4.07,-0.2,1.7,3.5,·,i
COc1c(C(=O)Nc2c(C)n(C)n(-c3ccccc3)c2=O)ccc2ccccc12,2.13,4.2,1.4,-4.6,-0.4,·
Cc1cccnc1Nc1nc(-c2ccccn2)cs1,-1.3,-6.3,2.1,-0.7,4.3,·
COc1ccc(-n2c(C)cc(C(=O)CCl)c2C)cc1,-3.84*,18.6,6.6,-2.0,-0.5,+
COc1ccc(N=CC2=C(Nc3ccc(OC)cc3)c3c(C)nn(-c4ccccn4)c3CC2)cc1,-4.3,-3.6,3.7,-0.9,·,i
O=C(O)CSC1=NC(=Nc2cccc(Cl)c2)C2(CCCCC2)N1c1ccccc1,-0.427,12.4,4.0,-3.6,-1.5,·
O=[N+]([O-])c1ccc(Sc2nccn2Cc2ccccc2)c([N+](=O)[O-])c1,-4.57*,-1.4,5.3,-12.7,-1.1,+
COc1cc2c(cc1OC)C(Cc1ccc(O)cc1)N(C)CC2 (stereo unspecified),-4.68*,-0.8,2.4,1.2,-1.2,i
O=C(NCc1ccccn1)c1ccc(Cn2cc(C(F)(F)F)ccc2=O)cc1,-0.18,0.0,8.7,-6.0,0.9,·
Cc1oc2c(c(=O)c1C)C(=O)CC(c1ccccc1)C2 (stereo unspecified),0.701,-4.1,2.7,-2.4,0.3,·
O=[N+]([O-])c1ccc(Sc2ncccn2)c([N+](=O)[O-])c1,-4.84*,-8.8,·,-53.4,-1.4,i
O=c1oc2cc(Oc3ccc(C(F)(F)F)cc3[N+](=O)[O-])ccc2c2c1CCC2,0.22,-2.0,2.2,-4.6,-2.9,·
COc1cc2c(cc1OC)CN(CCC(=O)c1ccc(Br)cc1)CC2,-4.06*,4.2,2.3,1.0,-0.3,?
O=C(NCc1cccc(Cl)c1)c1ccc2nc[nH]c2c1,-0.982,-17.8,3.4,4.0,-0.6,·
CCOc1cc(C2NC(=S)NC(C)=C2C(=O)Nc2ccc(OC)cc2)ccc1O (stereo unspecified),0.577,·,3.8,-10.3,-2.9,·
O=C(NNC(=S)NC(=O)c1ccccc1[N+](=O)[O-])c1ccccc1Cl,-0.206,1.0,4.5,17.3,0.9,·
CCOC(=O)c1c(C)oc2c1c(C(c1cccnc1)N1CCOCC1)c(O)c1ccccc12 (stereo unspecified),-3.71*,6.3,5.0,-9.8,-5.5,?
CCCn1c(-c2ccccc2)cc(SC)c(C#N)c1=O,-0.358,3.1,4.0,-18.4,3.2,·
CC1(C)CC(=O)C2=C(C1)OC1=C(C(=O)CC(C)(C)C1)C2c1ccc(O)cc1O,-5.16,-10.1,4.3,14.0,-3.4,+
Nc1cccc2c1C(=O)N(C(=O)/C=C/c1ccc(F)cc1)C2=O,-4.67*,-10.7,3.3,-6.3,0.0,+
Cc1ccc(C(=O)/C=C/c2ccccc2)o1,-3.73*,0.9,1.6,-62.4,-3.4,?
SMILES,Dynein transport,Rad51 HR inh,MT stabilizer,Tb hexokinase,b-catenin transl,Dynein inh conf
Cn1c(-c2ccccc2)c(C(=O)CCl)c2ccccc21,-3.76*,-0.8,7.0,-5.0,0.6,+
Cc1ccc(C(C)C)c(OCC(=O)NN=C(CCl)CCl)c1,-4.57*,·,·,-10.5,2.8,+
Cc1cccn2c(=O)c(C=O)c(Cl)nc12,-5.91*,·,·,-18.6,1.3,+
CCCCc1ccc(CC2S/C(=C(\C#N)C(=O)N3CCOCC3)N(c3ccccc3)C2=O)cc1 (stereo unspecified),-0.923,0.8,0.9,-12.9,-1.1,·
CCOC(=O)c1cc(C#N)c(Oc2ccccc2)nc1-c1ccccc1,-0.136,-5.2,1.3,0.7,-2.6,·
CCOC(=O)CSC1=NC(=O)/C(=C/c2ccc(Br)cc2)S1,-4.28*,-0.7,3.6,-1.9,-1.2,+
CCCC(=O)Nc1nc(C)c(-c2csc(Nc3cc(OC)ccc3OC)n2)s1,1.09,-4.6,12.1,-8.7,33.0,·
COc1ccccc1NC(=O)CC(=O)CSc1nnc(-c2ccc(C)cc2)n1-c1ccccc1,0.386,5.1,2.8,14.8,0.2,·
CCOC(=O)c1ccccc1NC1c2ccccc2C(=O)N1c1cc(C)ccn1 (stereo unspecified),-0.906,-2.5,1.8,-14.0,·,·
COC(=O)c1ccccc1NC(=O)c1cnn2c(C)cc(C)nc12,0.0688,·,5.0,-13.4,-1.2,·
CC[n+]1c(/C=C2\Sc3ccccc3N2C)ccc2cccc(C)c21,-8.47*,i,67.3,-10.1,5.0,+
Cc1ccc(NC(=O)CCl)cc1S(=O)(=O)N1CCCCCC1,-4.14*,2.9,9.4,2.7,9.5,+
CCC(=O)Nc1ccc(C(=O)Cn2ncc(Cl)c(Cl)c2=O)cc1,-4.43*,·,·,1.9,-1.0,+
C=C(CCC(=O)c1ccccc1)C(=O)c1ccccc1,-3.78*,1.8,6.1,1.2,0.6,+
O=C(N1CCOCC1)N1CCN(c2ccccn2)CC1,2.75,0.2,2.4,3.6,-1.3,·
COc1ccc(NC(=O)CCc2nc3ccccc3s2)c(OC)c1,-5.67*,-2.9,3.7,1.6,-2.2,i
COc1ccccc1-c1cc(C(F)(F)F)nc(N2CCCC2)n1,0.417,-0.2,3.5,-2.9,-0.1,·
COc1ccc(-n2nc(C(=O)c3cccs3)cc(-c3nc4ccccc4[nH]3)c2=N)cc1,-5.95,·,2.8,-5.3,-5.0,i
CC1CC(C)(C)Nc2ccc(N=O)cc21 (stereo unspecified),-3.98*,-0.4,11.2,-2.7,-0.5,+
O=C(COC(=O)C1CCN(C(=O)c2ccc(Cl)cc2)CC1)c1ccco1,-1.27,1.4,4.3,1.8,-5.7,·
O=C1N=C(N2CCCCC2)S/C1=C\c1cn[nH]c1-c1ccccc1,0.264,·,2.9,-27.3,-1.5,·
O=C(N/N=C/c1ccccc1Cl)c1n[nH]c2c1CCCC2,0.333,-3.4,3.3,19.2,1.4,·
CC1=NNC(=O)/C1=C\c1cn(-c2ccccc2)nc1-c1ccccc1,-3.93*,-2.8,59.5,-16.5,0.8,i
O=C(CN1CCN(c2ccc(F)cc2)CC1)N1CCOCC1,0.137,4.6,6.1,18.5,0.6,·

# Source: PubChem BioAssay (several laboratories)
